The record followed here is ChEMBL document CHEMBL1149772, “GdCl(3) catalysed Grieco condensation: a facile approach for the synthesis of novel pyrimidine and annulated pyrimidine fused indazole derivatives in single pot under mild conditions and their anti-microbial activity” (2008).

What all share (assay type): functional
One assay relates to Bacillus subtilis. The assay can be described thus: Antibacterial activity against Bacillus subtilis MTCC 441 by broth dilution method. A digest of the protocol:
(§1)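 Test bacteria kept on nutrient agar slants and subcultured in Petri dishes before testing. Nutrient agar and nutrient broth media. Compounds dissolved in acetone. MIC determined by broth dilution.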
A general note: In broth dilution the organism is exposed to a series of concentrations in liquid medium.

In a further assay the test system is Staphylococcus aureus. The assay can be described thus: Antibacterial activity against Staphylococcus aureus MTCC 96 by broth dilution method. The method, boiled down:
as §1

The test system of another assay is Pseudomonas aeruginosa. Briefly: Antibacterial activity against Pseudomonas aeruginosa MTCC 1688 by broth dilution method. The method, boiled down: as §1
In a further assay the test system is Escherichia coli. Briefly: Antibacterial activity against Escherichia coli MTCC 443 by broth dilution method. A digest of the protocol: as §1
In assay [1] the test system is Candida albicans. The assay can be described thus: Antifungal activity against Candida albicans MTCC 227 at 100 ug/ml by agar cup diffusion method. The settings on record: read-out: IZ. The method, boiled down: (§2)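 Agar cup diffusion on autoclaved potato dextrose agar (15 lb/inch², 20 min). A week-old culture was spread over the solidified agar, and 6 mm cups were bored. Compounds were in DMSO at 100–150; amphotericin-B reference at 50; DMSO control. Plates held at 28 °C for 48 h. Inhibition zone diameter read in mm.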

Assay [2] has as its system Candida albicans. Briefly: Antifungal activity against Candida albicans MTCC 227 at 150 ug/ml by agar cup diffusion method. The settings on record: read-out: IZ. The method, boiled down: as §2
Assay [3] has as its system Rhizopus arrhizus. Briefly: Antifungal activity against Rhizopus oryzae MTCC 262 at 100 ug/ml by agar cup diffusion method. Particulars: read-out: IZ. A digest of the protocol: as §2
Assay [4] has as its system Rhizopus arrhizus. Briefly: Antifungal activity against Rhizopus oryzae MTCC 262 at 150 ug/ml by agar cup diffusion method. Particulars: read-out: IZ. A digest of the protocol:
as §2

Assay [5] deals with Aspergillus niger. Briefly: Antifungal activity against Aspergillus niger MTCC 1344 at 100 ug/ml by agar cup diffusion method. The settings on record: read-out: IZ. A digest of the protocol: as §2
Assay [6] deals with Aspergillus niger. Briefly: Antifungal activity against Aspergillus niger MTCC 1344 at 150 ug/ml by agar cup diffusion method. The settings on record: read-out: IZ. A digest of the protocol:
as §2

The subject of assay [7] is Candida albicans. Briefly: Antifungal activity against Candida albicans MTCC 227 at 50 ug/ml by agar cup diffusion method. The settings on record: MTCC 227, read-out: IZ.
For another assay, the system named is Saccharomyces cerevisiae. The assay can be described thus: Antifungal activity against Saccharomyces cerevisiae MTCC 36 at 50 ug/ml by agar cup diffusion method. Particulars: MTCC 36, read-out: IZ. The method, boiled down:
as §2

The test system of assay [8] is Rhizopus arrhizus. The assay can be described thus: Antifungal activity against Rhizopus oryzae MTCC 262 at 50 ug/ml by agar cup diffusion method. The settings on record: MTCC 262, read-out: IZ. A digest of the protocol: as §2
For assay [9], the system named is Aspergillus niger. The assay can be described thus: Antifungal activity against Aspergillus niger MTCC 1344 at 50 ug/ml by agar cup diffusion method. Particulars: MTCC 1344, read-out: IZ. A digest of the protocol: as §2

≈ marks a conversion by molar mass, not a printed value.

By MIC is commonly meant the lowest concentration found to suppress growth. On to `N#Cc1c(-c2ccccc2)cc(C(F)(F)F)c2c3n(nc12)[C@H]1C=CCC[C@H]1CN3`, for which the MIC in the assay on Bacillus subtilis stood at 150 µg/mL (≈ 380 µM); in the assay on Staphylococcus aureus, 75 µg/mL (≈ 190 µM); with Pseudomonas aeruginosa, 75 µg/mL (≈ 190 µM); in the assay with Escherichia coli, 37.5 µg/mL (≈ 95.1 µM). For the same compound, the figures for the zone of inhibition at 100 µg/mL in the assay with Candida albicans [1], in the assay with Rhizopus arrhizus [3] and with Aspergillus niger [5] were 7 mm, 8 mm and 10 mm, respectively. The figures for the zone of inhibition at 150 µg/mL in the assay with Candida albicans [2], in the assay on Rhizopus arrhizus [4] and in the assay on Aspergillus niger [6] were 8 mm, 12 mm and 12 mm, respectively.

In the case of `CC1(c2ccccc2)CCNc2c3c(C(F)(F)F)cc(-c4ccccc4)c(C#N)c3nn21` (configuration not stated), the minimum inhibitory concentration (MIC) was found to be 75 µg/mL (≈ 173 µM) with Bacillus subtilis, 75 µg/mL (≈ 173 µM) in the assay with Staphylococcus aureus, 75 µg/mL (≈ 173 µM) in the assay with Pseudomonas aeruginosa and 37.5 µg/mL (≈ 86.7 µM) against Escherichia coli. Also, the zone of inhibition at 100 µg/mL with Candida albicans [1] came to 8 mm. Moreover, the zone of inhibition at 150 µg/mL in the assay on Candida albicans [2] was 9 mm; in the assay on Rhizopus arrhizus [4], 12 mm.

Consider `N#Cc1c(-c2ccccc2)cc(C(F)(F)F)c2c3n(nc12)[C@@]1(c2ccccc2)CCCC[C@H]1CN3`, for which the minimum inhibitory concentration (MIC) against Bacillus subtilis stood at 75 µg/mL (≈ 159 µM); with Staphylococcus aureus it was 37.5 µg/mL (≈ 79.4 µM); in the assay on Pseudomonas aeruginosa it was 75 µg/mL (≈ 159 µM); in the assay on Escherichia coli, 37.5 µg/mL (≈ 79.4 µM). In addition, in the assay on Candida albicans [1], the zone of inhibition at 100 µg/mL stood at 9 mm. The zone of inhibition at 150 µg/mL with Candida albicans [2] came out at 11 mm; with Rhizopus arrhizus [4] it was 9 mm; with Aspergillus niger [6] it was 10 mm.

`N#Cc1c(C(F)(F)F)cc(-c2ccccc2)c2c3n(nc12)[C@H]1OCCC[C@H]1CN3`: the MIC against Bacillus subtilis came out at 150 µg/mL (≈ 377 µM); against Staphylococcus aureus, 150 µg/mL (≈ 377 µM); against Pseudomonas aeruginosa, 150 µg/mL (≈ 377 µM); in the assay with Escherichia coli it was 75 µg/mL (≈ 188 µM). In addition, the zone of inhibition at 100 µg/mL in the assay on Candida albicans [1] amounted to 8 mm. For the same compound, the results for the zone of inhibition at 150 µg/mL with Candida albicans [2] and with Rhizopus arrhizus [4] were 10 mm and 9 mm, respectively.

Take `N#Cc1c(C(F)(F)F)cc(-c2ccccc2)c2c3n(nc12)C(c1ccccc1)CCN3` (configuration not stated): in the assay on Rhizopus arrhizus [3], the zone of inhibition at 100 µg/mL turned out to be 8 mm. Also, the zone of inhibition at 150 µg/mL in the assay on Rhizopus arrhizus [4] turned out to be 10 mm.

Take `N#Cc1c(-c2ccccc2)cc(C(F)(F)F)c2c3n(nc12)[C@H]1OCCC[C@H]1CN3`: the MIC was found to be 150 µg/mL (≈ 377 µM) in the assay on Bacillus subtilis, 75 µg/mL (≈ 188 µM) against Staphylococcus aureus, 150 µg/mL (≈ 377 µM) against Pseudomonas aeruginosa and 75 µg/mL (≈ 188 µM) in the assay on Escherichia coli. In addition, the zone of inhibition at 100 µg/mL with Rhizopus arrhizus [3] amounted to 9 mm.

For `C=CC1(C)CCNc2c3c(-c4ccccc4)cc(C(F)(F)F)c(C#N)c3nn21` (configuration not stated), the minimal inhibitory concentration (MIC) in the assay with Bacillus subtilis amounted to 75 µg/mL (≈ 196 µM); against Staphylococcus aureus it was 150 µg/mL (≈ 392 µM); with Pseudomonas aeruginosa, 75 µg/mL (≈ 196 µM); against Escherichia coli it was 150 µg/mL (≈ 392 µM).

For the compound `N#Cc1c(-c2ccccc2)cc(C(F)(F)F)c2c3n(nc12)[C@H]1C=CC[C@H]1CN3`, the minimum inhibitory concentration (MIC) with Bacillus subtilis came to 150 µg/mL (≈ 394 µM); in the assay with Staphylococcus aureus, 37.5 µg/mL (≈ 98.6 µM); in the assay with Pseudomonas aeruginosa, 75 µg/mL (≈ 197 µM); in the assay on Escherichia coli it was 37.5 µg/mL (≈ 98.6 µM). Further, the zone of inhibition at 150 µg/mL in the assay with Candida albicans [2] worked out at 9 mm; in the assay with Aspergillus niger [6], 10 mm.

Take `N#Cc1c(-c2ccccc2)cc(C(F)(F)F)c2c3n(nc12)C(c1ccccc1)CCN3` (configuration not stated): the minimum inhibitory concentration (MIC) was 50 µg/mL (≈ 119 µM) against Bacillus subtilis, 50 µg/mL (≈ 119 µM) against Staphylococcus aureus, 50 µg/mL (≈ 119 µM) in the assay on Pseudomonas aeruginosa and 25 µg/mL (≈ 59.7 µM) against Escherichia coli.

As for `C=CC1(C)CCNc2c3c(C(F)(F)F)cc(-c4ccccc4)c(C#N)c3nn21` (configuration not stated), the MIC against Bacillus subtilis is 150 µg/mL (≈ 392 µM); against Staphylococcus aureus, 75 µg/mL (≈ 196 µM); against Pseudomonas aeruginosa, 150 µg/mL (≈ 392 µM); against Escherichia coli, 150 µg/mL (≈ 392 µM). Also, the zone of inhibition at 100 µg/mL in the assay on Candida albicans [1] and in the assay with Aspergillus niger [5] was 7 mm each time. For the same compound, the zone of inhibition at 150 µg/mL in the assay on Candida albicans [2] and in the assay with Aspergillus niger [6] was 8 mm throughout.

Turning to `N#Cc1c(-c2ccccc2)cc(C(F)(F)F)c2c3n(nc12)[C@H]1c2ccccc2C[C@H]1CN3`, the minimal inhibitory concentration (MIC) in the assay with Bacillus subtilis worked out at 75 µg/mL (≈ 174 µM); in the assay on Staphylococcus aureus, 150 µg/mL (≈ 348 µM); with Pseudomonas aeruginosa it was 150 µg/mL (≈ 348 µM); against Escherichia coli, 75 µg/mL (≈ 174 µM). Further, the zone of inhibition at 100 µg/mL in the assay with Rhizopus arrhizus [3] was 7 mm. Moreover, the zone of inhibition at 150 µg/mL with Rhizopus arrhizus [4] and in the assay on Aspergillus niger [6] was 9 mm in each case.

Take `C[C@@H]1[C@H](O)[C@@H](C)/C=C/C=C/C=C/C=C/C=C/C=C/C=C/[C@H](O[C@@H]2O[C@H](C)[C@@H](O)[C@H](N)[C@@H]2O)C[C@@H]2O[C@](O)(C[C@@H](O)C[C@@H](O)[C@H](O)CC[C@@H](O)C[C@@H](O)CC(=O)O[C@H]1C)C[C@H](O)[C@H]2C(=O)O` [AMPHOTERICIN B]: the zone of inhibition at 50 µg/mL in the assay on Candida albicans [7] worked out at 22 mm; in the assay with Saccharomyces cerevisiae, 23 mm; with Rhizopus arrhizus [8], 26 mm; in the assay on Aspergillus niger [9], 23.5 mm.
